Results: ChEMBL document CHEMBL3608301, “Phenolic Compounds from Atriplex littoralis and Their Radiation-Mitigating Activity” (J Nat Prod, 2015)

How the values were obtained:
PBL [1] = test: Toxicity in 2-Gy gamma irradiated human PBL assessed as cytokinesis-block proliferation index at 1 uM treated for 2 to 19 hrs followed by compound washout measured after 72 hrs (reference value: 1.6 +/- 0.1); assay type: cell-based
PBL [2] = test: Toxicity in 2-Gy gamma irradiated human PBL assessed as cytokinesis-block proliferation index at 2 uM treated for 2 to 19 hrs followed by compound washout measured after 72 hrs (reference value: 1.6 +/- 0.1); assay type: cell-based
PBL [3] = test: Toxicity in 2-Gy gamma irradiated human PBL assessed as cytokinesis-block proliferation index at 4 uM treated for 2 to 19 hrs followed by compound washout measured after 72 hrs (reference value: 1.6 +/- 0.1); assay type: cell-based
PBL [4] = test: Radioprotective activity in 2-Gy gamma irradiated human PBL assessed as binucleated cells with micronuclei at 1 uM treated for 2 to 19 hrs followed by compound washout measured after 72 hrs by cytochalasin-B-blocked micronucleus assay (reference value: 15.5 +/- 0.6%); assay type: functional
Procedure, shortened: (§1)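 Venous blood from five healthy male volunteers was γ-irradiated at 2 Gy (0.45 Gy/min) at room temperature and cultured. Compounds (0.8−7.4 μM final) were added 2 to 19 h after irradiation, at 37 °C. Cultures were then rinsed and moved to fresh RPMI 1640 for 72 h. Cytokinesis-block micronucleus assay: ≥1000 binucleated cells scored per sample (Countryman–Heddle criteria). Controls were non-treated irradiated cultures; one-way ANOVA with Tukey test.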

PBL [5] = test: Radioprotective activity in 2-Gy gamma irradiated human PBL assessed as binucleated cells with micronuclei at 2 uM treated for 2 to 19 hrs followed by compound washout measured after 72 hrs by cytochalasin-B-blocked micronucleus assay (reference value: 15.5 +/- 0.6%); assay type: functional; procedure, shortened: as §1
PBL [6] = test: Radioprotective activity in 2-Gy gamma irradiated human PBL assessed as binucleated cells with micronuclei at 4 uM treated for 2 to 19 hrs followed by compound washout measured after 72 hrs by cytochalasin-B-blocked micronucleus assay (reference value: 15.5 +/- 0.6%); assay type: functional; procedure, shortened: as §1
PBL [7] = test: Radioprotective activity in 2-Gy gamma irradiated human PBL assessed as incidence of micronuclei in 1000 binucleated cells at 1 uM treated for 2 to 19 hrs followed by compound washout measured after 72 hrs by cytochalasin-B-blocked micronucleus assay (reference value: 183 +/- 9.6); assay type: functional; procedure, shortened: as §1
PBL [8] = test: Radioprotective activity in 2-Gy gamma irradiated human PBL assessed as incidence of micronuclei in 1000 binucleated cells at 2 uM treated for 2 to 19 hrs followed by compound washout measured after 72 hrs by cytochalasin-B-blocked micronucleus assay (reference value: 183 +/- 9.6); assay type: functional; procedure, shortened: as §1
PBL [9] = test: Radioprotective activity in 2-Gy gamma irradiated human PBL assessed as incidence of micronuclei in 1000 binucleated cells at 4 uM treated for 2 to 19 hrs followed by compound washout measured after 72 hrs by cytochalasin-B-blocked micronucleus assay (reference value: 183 +/- 9.6); assay type: functional; procedure, shortened: as §1
PBL [10] = test: Radioprotective activity in 2-Gy gamma irradiated human PBL assessed as incidence of micronuclei in binucleated cells at 1 uM treated for 2 to 19 hrs followed by compound washout measured after 72 hrs by cytochalasin-B-blocked micronucleus assay (reference value: 1.2 +/- 0.03); assay type: functional; procedure, shortened: as §1
PBL [11] = test: Radioprotective activity in 2-Gy gamma irradiated human PBL assessed as incidence of micronuclei in binucleated cells at 2 uM treated for 2 to 19 hrs followed by compound washout measured after 72 hrs by cytochalasin-B-blocked micronucleus assay (reference value: 1.2 +/- 0.03); assay type: functional; procedure, shortened: as §1
PBL [12] = test: Radioprotective activity in 2-Gy gamma irradiated human PBL assessed as incidence of micronuclei in binucleated cells at 4 uM treated for 2 to 19 hrs followed by compound washout measured after 72 hrs by cytochalasin-B-blocked micronucleus assay (reference value: 1.2 +/- 0.03); assay type: functional; procedure, shortened: as §1
PBL [13] = test: Radioprotective activity in 2-Gy gamma irradiated human PBL assessed as frequency of micronuclei at 1 uM treated for 2 to 19 hrs followed by compound washout measured after 72 hrs by cytochalasin-B-blocked micronucleus assay relative to control; assay type: functional; procedure, shortened: as §1
PBL [14] = test: Radioprotective activity in 2-Gy gamma irradiated human PBL assessed as frequency of micronuclei at 2 uM treated for 2 to 19 hrs followed by compound washout measured after 72 hrs by cytochalasin-B-blocked micronucleus assay relative to control; assay type: functional; procedure, shortened: as §1
PBL [15] = test: Radioprotective activity in 2-Gy gamma irradiated human PBL assessed as frequency of micronuclei at 4 uM treated for 2 to 19 hrs followed by compound washout measured after 72 hrs by cytochalasin-B-blocked micronucleus assay relative to control; assay type: functional; procedure, shortened: as §1
PBL [16] = test: Toxicity in 2-Gy gamma irradiated human PBL assessed as cytokinesis-block proliferation index at 4.7 uM treated for 2 to 19 hrs followed by compound washout measured after 72 hrs (reference value: 1.6 +/- 0.1); assay type: cell-based
PBL [17] = test: Radioprotective activity in 2-Gy gamma irradiated human PBL assessed as binucleated cells with micronuclei at 4.7 uM treated for 2 to 19 hrs followed by compound washout measured after 72 hrs by cytochalasin-B-blocked micronucleus assay (reference value: 15.5 +/- 0.6%); assay type: functional
PBL [18] = test: Radioprotective activity in 2-Gy gamma irradiated human PBL assessed as incidence of micronuclei in 1000 binucleated cells at 4.7 uM treated for 2 to 19 hrs followed by compound washout measured after 72 hrs by cytochalasin-B-blocked micronucleus assay (reference value: 183 +/- 9.6); assay type: functional
PBL [19] = test: Radioprotective activity in 2-Gy gamma irradiated human PBL assessed as incidence of micronuclei in binucleated cells at 4.7 uM treated for 2 to 19 hrs followed by compound washout measured after 72 hrs by cytochalasin-B-blocked micronucleus assay (reference value: 1.2 +/- 0.03); assay type: functional
PBL [20] = test: Radioprotective activity in 2-Gy gamma irradiated human PBL assessed as frequency of micronuclei at 4.7 uM treated for 2 to 19 hrs followed by compound washout measured after 72 hrs by cytochalasin-B-blocked micronucleus assay relative to control; assay type: functional
PBL [21] = test: Toxicity in 2-Gy gamma irradiated human PBL assessed as cytokinesis-block proliferation index at 3 uM treated for 2 to 19 hrs followed by compound washout measured after 72 hrs (reference value: 1.6 +/- 0.1); assay type: cell-based
PBL [22] = test: Radioprotective activity in 2-Gy gamma irradiated human PBL assessed as binucleated cells with micronuclei at 3 uM treated for 2 to 19 hrs followed by compound washout measured after 72 hrs by cytochalasin-B-blocked micronucleus assay (reference value: 15.5 +/- 0.6%); assay type: functional; procedure, shortened: as §1
PBL [23] = test: Radioprotective activity in 2-Gy gamma irradiated human PBL assessed as incidence of micronuclei in 1000 binucleated cells at 3 uM treated for 2 to 19 hrs followed by compound washout measured after 72 hrs by cytochalasin-B-blocked micronucleus assay (reference value: 183 +/- 9.6); assay type: functional; procedure, shortened: as §1
PBL [24] = test: Radioprotective activity in 2-Gy gamma irradiated human PBL assessed as incidence of micronuclei in binucleated cells at 3 uM treated for 2 to 19 hrs followed by compound washout measured after 72 hrs by cytochalasin-B-blocked micronucleus assay (reference value: 1.2 +/- 0.03); assay type: functional; procedure, shortened: as §1
PBL [25] = test: Radioprotective activity in 2-Gy gamma irradiated human PBL assessed as frequency of micronuclei at 3 uM treated for 2 to 19 hrs followed by compound washout measured after 72 hrs by cytochalasin-B-blocked micronucleus assay relative to control; assay type: functional; procedure, shortened: as §1

COc1cc(-c2oc3cc(O)c(OC)c(O)c3c(=O)c2O[C@@H]2O[C@H](CO)[C@@H](O)[C@H](O)[C@H]2O)ccc1O was tested. Which Activity (PBL [1]) did it give?
The Activity was 1.6.

What about the Activity (PBL [2]) of the same molecule?
Its Activity is 1.6.

And the Activity (PBL [3])?
Its Activity is 1.6.

What about the Activity (PBL [4]) of the same molecule?
Its Activity is 12.1%.

What about the Activity (PBL [5]) of the same molecule?
The Activity was 11.7%.

And the Activity (PBL [6])?
The Activity was 12.3%.

And the Activity (PBL [7])?
The Activity was 141.8.

What about the Activity (PBL [8]) of the same molecule?
Its Activity is 139.3.

And the Activity (PBL [9])?
Its Activity is 148.

What about the Activity (PBL [10]) of the same molecule?
Its Activity is 1.2.

What about the Activity (PBL [11]) of the same molecule?
The Activity was 1.2.

What about the Activity (PBL [12]) of the same molecule?
The Activity was 1.2.

And the Activity (PBL [13])?
The Activity was 77.5%.

What about the Activity (PBL [14]) of the same molecule?
The Activity was 76.1%.

What about the Activity (PBL [15]) of the same molecule?
The Activity was 80.9%.

For NCCCNCCSP(=O)(O)O [AMIFOSTINE], which Activity (PBL [16]) is on record?
Its Activity is 1.6.

And the Activity (PBL [17])?
Its Activity is 13.9%.

What about the Activity (PBL [18]) of the same molecule?
Its Activity is 166.

What about the Activity (PBL [19]) of the same molecule?
The Activity was 1.2.

And the Activity (PBL [20])?
The Activity was 90.7%.

With CO[C@@]12[C@H](COC(N)=O)C3=C(C(=O)C(C)=C(N)C3=O)N1C[C@@H]1N[C@@H]12 [MITOMYCIN] as the molecule, how does the Activity (PBL [21]) read?
The Activity was 1.6.

And the Activity (PBL [22])?
The Activity was 17.9%.

And the Activity (PBL [23])?
The Activity was 226.1.

What about the Activity (PBL [24]) of the same molecule?
Its Activity is 1.3.

What about the Activity (PBL [25]) of the same molecule?
The Activity was 123.5%.
